Activity calls are given as the source filed them. No cut-off for these calls is given here.
Assays:
[1] = target: T1, NAD-dependent protein deacetylase sirtuin-1 (Homo sapiens) (UniProt Q96EB6); experiment: Activation of human SIRT1 assessed as decrease in Km of enzyme for acetylated peptide substrate by mass spectrometry assay
T1 sequence (whole entry): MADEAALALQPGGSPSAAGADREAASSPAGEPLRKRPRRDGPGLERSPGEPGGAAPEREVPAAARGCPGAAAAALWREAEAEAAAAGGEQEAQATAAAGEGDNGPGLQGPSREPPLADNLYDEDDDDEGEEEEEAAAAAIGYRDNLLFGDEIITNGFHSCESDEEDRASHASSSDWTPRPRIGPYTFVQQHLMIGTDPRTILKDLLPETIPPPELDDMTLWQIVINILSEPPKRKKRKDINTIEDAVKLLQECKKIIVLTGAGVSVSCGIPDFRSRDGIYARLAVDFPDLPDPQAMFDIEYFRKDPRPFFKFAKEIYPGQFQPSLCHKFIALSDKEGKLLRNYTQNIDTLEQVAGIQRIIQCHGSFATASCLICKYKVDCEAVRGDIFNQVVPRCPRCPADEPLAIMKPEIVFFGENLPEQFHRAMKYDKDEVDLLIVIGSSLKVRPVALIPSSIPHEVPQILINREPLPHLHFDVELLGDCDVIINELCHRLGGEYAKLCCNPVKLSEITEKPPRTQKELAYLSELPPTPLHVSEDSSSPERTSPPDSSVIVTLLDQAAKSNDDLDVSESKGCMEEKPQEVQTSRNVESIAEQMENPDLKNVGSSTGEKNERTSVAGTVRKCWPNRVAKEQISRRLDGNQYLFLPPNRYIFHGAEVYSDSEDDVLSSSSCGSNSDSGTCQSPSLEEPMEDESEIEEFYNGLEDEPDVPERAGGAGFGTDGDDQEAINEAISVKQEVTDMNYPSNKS

[2] = target: T2, NAD-dependent protein deacetylase sirtuin-1 (Homo sapiens, UniProt Q96EB6); experiment: Binding affinity to human SIRT1 by isothermal titration calorimetry
T2 sequence (Q96EB6 whole entry): T1 sequence (whole entry)

[3] = target: T3, NAD-dependent protein deacetylase sirtuin-2 (Homo sapiens, UniProt Q8IXJ6); experiment: Activation of SIRT2 by mass spectrometry assay
T3 sequence (Q8IXJ6 whole entry): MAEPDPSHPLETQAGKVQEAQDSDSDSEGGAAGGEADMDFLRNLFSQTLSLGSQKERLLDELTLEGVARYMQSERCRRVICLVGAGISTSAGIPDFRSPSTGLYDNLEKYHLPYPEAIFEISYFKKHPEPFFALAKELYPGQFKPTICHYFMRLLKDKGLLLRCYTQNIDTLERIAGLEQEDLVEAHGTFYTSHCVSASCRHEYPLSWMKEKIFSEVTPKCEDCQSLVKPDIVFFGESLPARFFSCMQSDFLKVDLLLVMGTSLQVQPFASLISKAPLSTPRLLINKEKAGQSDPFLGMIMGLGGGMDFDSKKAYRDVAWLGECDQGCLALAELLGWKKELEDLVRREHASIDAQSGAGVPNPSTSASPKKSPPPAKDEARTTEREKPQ

[4] = target: T4, NAD-dependent protein deacetylase sirtuin-3, mitochondrial (Homo sapiens, UniProt Q9NTG7); experiment: Activation of SIRT3 by mass spectrometry assay
T4 sequence (Q9NTG7 whole entry): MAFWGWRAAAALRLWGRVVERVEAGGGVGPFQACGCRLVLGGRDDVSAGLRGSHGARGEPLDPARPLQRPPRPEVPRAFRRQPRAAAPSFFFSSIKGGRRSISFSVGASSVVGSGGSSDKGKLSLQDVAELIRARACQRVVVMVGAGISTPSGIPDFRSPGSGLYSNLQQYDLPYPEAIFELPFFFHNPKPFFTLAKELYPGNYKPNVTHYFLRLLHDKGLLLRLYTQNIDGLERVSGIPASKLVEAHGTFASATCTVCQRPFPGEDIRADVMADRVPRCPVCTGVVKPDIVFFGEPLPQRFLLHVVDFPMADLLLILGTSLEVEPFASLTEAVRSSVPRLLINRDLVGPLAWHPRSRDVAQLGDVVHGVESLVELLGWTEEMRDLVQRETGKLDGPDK

[5] = target: T1, NAD-dependent protein deacetylase sirtuin-1 (Homo sapiens); experiment: Activation of SIRT1 in human U2OS cells assessed as decrease in deacetylation level at 10 uM; format: cell-based
How it was run: (§1)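 U-2 OS cells seeded 1.5 × 10⁴/well; compounds in DMSO added after 24 h, then doxorubicin 1 μg/ml final to induce p53. Fixed, permeabilized, immunostained for Ac-Lys382-p53 and beta-tubulin, infrared scan; background-corrected acetyl signal normalized to tubulin, then to vehicle as % acetylated p53. Replicate plates co-treated with a SIRT1-specific inhibitor.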

[6] = target: T1, NAD-dependent protein deacetylase sirtuin-1 (Homo sapiens); experiment: (§2) Activation of human SIRT1 expressed in Escherichia coli BL21 by mass spectrometry assay
[7] = target: T2, NAD-dependent protein deacetylase sirtuin-1; experiment: as §2
[8] = tested on: Mus musculus; experiment: Reduction of hyperinsulinemia in DIO C57BL/6 mouse model at 100 mg/kg, po after 4 weeks; format: functional, organism-based; parameters: dose 100 mg/kg
[9] = target: T1, NAD-dependent protein deacetylase sirtuin-1 (Homo sapiens); experiment: Activation of human SIRT1-C construct by mass spectrometry assay relative to control
[10] = target: T1, NAD-dependent protein deacetylase sirtuin-1 (Homo sapiens); experiment: Activation of human SIRT1-G (235-664) construct by mass spectrometry assay relative to control
[11] = target: T1, NAD-dependent protein deacetylase sirtuin-1 (Homo sapiens); experiment: Activation of human SIRT1-E (225-664) construct by mass spectrometry assay relative to control
[12] = target: T1, NAD-dependent protein deacetylase sirtuin-1 (Homo sapiens); experiment: Activation of SIRT1 in human U2OS cells assessed as decrease in p53 deacetylation level at 0.10 uM; format: cell-based; how it was run: as §1
[13] = tested on: Rattus norvegicus; experiment: Increase in glucose infusion rate required to maintain euglycaemia in po dosed Zucker fa/fa rat relative to control; format: functional
How it was run: (§3)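 Cannulated 10-week-old fa/fa Zucker rats, unrestrained. D-[3-3H]glucose prime 7.5 μCi, then infused at 0.167 μCi/min; basal samples at -10 and 0 min for hepatic glucose production. From 0 min, insulin at 25 mU/kg/min plus variable 50% dextrose infusion; plasma insulin and FFA at 0 and 120 min.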

[14] = Terminal half life in Sprague-Dawley rat at 100 mg/kg/day, po; format: ADME, organism-based; parameters: route oral; conditions: in vivo
[15] = AUC in Sprague-Dawley rat at 100 mg/kg/day, po; format: ADME, organism-based; parameters: route oral; conditions: plasma
[16] = AUC in C57BL/6 mouse at 100 mg/kg/day, po; format: ADME, organism-based; parameters: route oral; conditions: plasma
How it was run: (§4)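 Oral gavage in 2% HPMC + 0.2% DOSS (hydrochloride salt) to male C57BL/6 mice, 18-22 g, 3 per dose group per time point; blood taken at 5, 30, 120 and 360 min after dosing after CO2 sacrifice; plasma drug levels measured.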

[17] = tested on: Mus musculus; experiment: Reduction of fasting blood glucose in DIO C57BL/6 mouse model at 100 mg/kg, po assessed as glucose level by glucose tolerance test; format: functional
How it was run: (§5)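 Male C57BL/6 mice, started at nine weeks, fed 60%-fat diet until mean weight ~40 g; 6-10 per group; once-daily oral gavage in 2% HPMC + 0.2% DOSS. Fed glucose at 2, 4, 6, 8, 10 weeks; IPGTT after 5 weeks; ITT after 10 weeks. One-way ANOVA with Dunnett's test vs control, p<0.05.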

[18] = Bioavailability in Sprague-Dawley rat administered at 10 mg/kg, iv; format: ADME, organism-based; conditions: in vivo
[19] = tested on: Rattus norvegicus; experiment: Reduction of blood glucose level in po dosed Zucker fa/fa rat assessed as glucose level after 3 weeks by glucose tolerance test; format: functional
How it was run: (§6)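 On day 26 of daily oral dosing, fa/fa Zucker rats fasted 5 h, then gavaged with 1 g/kg dextrose; tail-vein glucose at 0, 15, 30, 60, 90 min; plasma for insulin at 0, 15, 30, 60 min.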

[20] = target: T1, NAD-dependent protein deacetylase sirtuin-1 (Homo sapiens); experiment: Activation of human SIRT1-F (230-664) construct by mass spectrometry assay relative to control
[21] = species on record: Rattus norvegicus; experiment: Reduction in hepatic gluconeogenesis in Zucker fa/fa rat assessed as glucose response by pyruvate tolerance test relative to control; format: functional, organism-based
How it was run: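 Day 22 of daily oral dosing in fa/fa Zucker rats: after overnight fast, sodium pyruvate 1 g/kg ip in 0.9% NaCl; tail-vein glucose at 0, 30, 40, 50, 60 and 90 min.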

[22] = species on record: Mus musculus; experiment: Reduction of insulin level in chow-fed C57BL/6 mouse; format: functional, organism-based
[23] = tested on: Mus musculus; experiment: Reduction of glucose levels in DIO C57BL/6 mouse model at 100 mg/kg, po during insulin tolerance test; format: functional, organism-based; parameters: dose 100 mg/kg; how it was run: as §5
[24] = target: T1, NAD-dependent protein deacetylase sirtuin-1 (Homo sapiens); experiment: Activation of human SIRT1-D (219-664) construct by mass spectrometry assay relative to control
[25] = tested on: Rattus norvegicus; experiment: Increase in glucose disposal rate in po dosed Zucker fa/fa rat relative to control; format: functional; how it was run: as §3
[26] = tested on: Mus musculus; experiment: Increase in mitochondrial capacity in DIO C57BL/6 mouse model assessed as citrate synthase activity at 100 mg/kg, po after 10 weeks; format: functional; conditions: in the assay text read “after 11 weeks” for “after 10 weeks”
How it was run: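 Citrate synthase activity in gastrocnemius and epididymal white adipose tissue after 11 weeks of daily oral dosing in high-fat-fed C57BL/6 mice; five mice per group closest to the group's mean fasting glucose were selected.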

[27] = Terminal half life in C57BL/6 mouse at 100 mg/kg/day, po; format: ADME, organism-based; parameters: route oral; conditions: in vivo; how it was run: as §4
[28] = target: T1, NAD-dependent protein deacetylase sirtuin-1 (Homo sapiens); experiment: Activation of human SIRT1-B (172-664) construct by mass spectrometry assay relative to control
[29] = target: T1, NAD-dependent protein deacetylase sirtuin-1 (Homo sapiens); experiment: Activation of human SIRT1-A (156-664) construct by mass spectrometry assay relative to control
[30] = tested on: Rattus norvegicus; experiment: Increase in adipose insulin sensitivity in po dosed Zucker fa/fa rat assessed as plasma free fatty acid level relative to control; format: functional; how it was run: as §3
[31] = tested on: Mus musculus; experiment: Reduction of blood glucose level in diabetic Lep ob/ob mouse model at 100 mg/kg, po after 1 week; format: functional, organism-based; parameters: dose 100 mg/kg
How it was run: (§7)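 ob/ob mice received at 6 weeks, kept on 60%-fat diet from at least one week before study; ~40-45 g; grouped by body weight and glucose; once-daily oral gavage in 2% HPMC + 0.2% DOSS. One-way ANOVA with Dunnett's test vs control, p<0.05.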

[32] = tested on: Rattus norvegicus; experiment: Increase in insulin sensitivity in po dosed Zucker fa/fa rat assessed as hepatic glucose production relative to control; format: functional, organism-based; how it was run: as §3
[33] = tested on: Mus musculus; experiment: Effect on body weight in diabetic Lep ob/ob mouse model at 100 mg/kg, po; format: functional, organism-based; parameters: dose 100 mg/kg; how it was run: as §7
[34] = tested on: Rattus norvegicus; experiment: Reduction of blood insulin level in po dosed Zucker fa/fa rat after 3 weeks by glucose tolerance test; format: functional; how it was run: as §6
[35] = tested on: Rattus norvegicus; experiment: Increase in insulin-induced glucose disposal rate into skeletal muscle in po dosed Zucker fa/fa rat relative to control; format: functional
[36] = Bioavailability in C57BL/6 mouse at 100 mg/kg/day, po; format: ADME, organism-based; conditions: in vivo
How it was run: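 Male C57BL/6 mice (18-22 g, 3 per group per time point). Oral dosing by gavage in 2% HPMC + 0.2% DOSS, compared with tail-vein iv dosing in 10% ethanol/40% PEG/50% water.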

[37] = target: T1, NAD-dependent protein deacetylase sirtuin-1 (Homo sapiens); experiment: Activation of human SIRT1-H (240-664) construct by mass spectrometry assay relative to control

COc1cc(C(=O)Nc2ccccc2-c2cn3c(CN4CCNCC4)csc3n2)cc(OC)c1OC
Activity [1]: Active
Kd [2]: 16.2 µM
EC50 [3]: > 300 µM
EC50 [4]: > 300 µM
Activity [5]: Active
Activity [6]: 447%
EC50 [7]: 2.9 µM

O=C(Nc1ccccc1-c1cn2c(CN3CCNCC3)csc2n1)c1cnc2ccccc2n1
Activity [8]: Active
Activity [9]: 5.6
Activity [10]: 1.9
Activity [11]: 1.6
Activity [12]: Active
Activity [13]: 35%
half-life [14]: 8.4 h
AUC [15]: 3710 ng·h/mL
AUC [16]: 7890 ng·h/mL
Activity [17]: 462 mg/h/dL
bioavailability [18]: 25%
Activity [19]: 2490 mg/min/dL
Activity [20]: 1.5
Activity [21]: Active
Activity [1]: Active
EC50 [3]: 37 µM
Activity [22]: inactive
Activity [23]: Active
Activity [24]: 1.3
Activity [25]: 20%
Activity [26]: 15%
half-life [27]: 5 h
Activity [28]: 5.8
EC50 [4]: > 300 µM
Activity [29]: 5.9
Activity [30]: 40%
Activity [31]: Active
Activity [32]: Active
Activity [33]: inactive
Activity [34]: 25 ng/min/dL
Activity [35]: 55%
Activity [6]: 781%
bioavailability [36]: 50%
Activity [37]: 2

Reference: ChEMBL document CHEMBL1147981, “Small molecule activators of SIRT1 as therapeutics for the treatment of type 2 diabetes” (Nature, 2007)
